Published values collected from several papers.
Each line is one published result; the experiments were not run side by side.
BRAF V600E: Serine/threonine-protein kinase B-raf (BRAF, Homo sapiens, UniProt P15056, V600E)
BRAF: Serine/threonine-protein kinase B-raf (BRAF, Homo sapiens, UniProt P15056)

SMILES	target	assay	setting	quantity	value
CC(C)(C)c1nc(-c2cccc(NS(=O)(=O)c3c(F)cccc3F)c2F)c(-c2ccnc(N)n2)s1	BRAF V600E	enzyme activity, inhibitor, radiometric	1 µM	activity vs control	1%
COc1cc(Cl)c(C(=O)N[C@@H](CN[C@H]2CC[C@@H](N)CC2)Cc2ccc(C#N)cc2)cc1-c1ccc(CN[C@H](C)c2ccc(C)cc2)o1	BRAF	enzyme activity, inhibitor	1 µM	remaining activity	97%
CNC(=O)Nc1ccc2c(c1)[C@@]1(CC2)OC(=O)N(CC(=O)N(Cc2ccc(F)cc2)[C@@H](C)C(F)(F)F)C1=O	BRAF V600E	cell-free assay, competition with immobilised ligand	1 µM	remaining binding	96%
Cc1ccc(C(CS(=O)(=O)c2ccccc2)=NN=C2N=C(c3ccc(C)cc3)CS2)cc1	BRAF V600E	enzyme activity, inhibitor, ATP luminescence	10 µM	inhibition	86%
c1nc2c(Nc3ccc4c(c3)OCCO4)nc(Nc3ccc4c(c3)OCCO4)nc2[nH]1	BRAF	enzyme activity, inhibitor	10 µM	activity vs control	92%
NC(=S)NN=C(CS(=O)(=O)c1ccccc1)c1ccc(F)cc1	BRAF V600E	enzyme activity, inhibitor, ATP luminescence	1 µM	inhibition	76%
CC1CCCN1c1nccc(-c2cnn3ncccc23)n1 (centres unmarked)	BRAF	binding	1 µM	remaining binding	100%
O=C(Nc1cccnn1)N1CCC(=Cc2cccc(Oc3ccc(C(F)(F)F)cn3)c2)CC1	BRAF V600E	cell-free assay, competition with immobilised ligand	1 µM	remaining binding	100%
Nc1ncnc2occ(-c3ccc(NC(=O)Nc4cc(C(F)(F)F)ccc4F)cc3)c12	BRAF V600E	cell-free assay	20 µM	remaining signal	0.05%
COc1cc2nccc(Oc3ccc(NC(=O)Nc4ccc(F)cc4F)c(F)c3)c2cc1OC	BRAF	thermal stability, DSF	10 µM	ΔTm	> 10 °C
O=C1NC(=O)c2cc(Nc3ccc(F)cc3)c(Nc3ccc(F)cc3)cc21	BRAF	cell-free assay	0.5 µM	remaining signal	94.2%
Cc1c(NC(=O)c2cc(C(N)=O)nc3cc(F)ccc23)c(C(F)(F)F)nn1Cc1ccc(C#N)cc1	BRAF	cell-free assay, competition with immobilised ligand	1 µM	remaining binding	91%
Cc1ccc(C(CS(=O)(=O)c2ccccc2)=NNC2=NC(=O)C(=NNc3ccc(Cl)cc3)S2)cc1	BRAF V600E	enzyme activity, inhibitor, ATP luminescence	0.1 µM	inhibition	46%
Cc1ccc(NC(=O)c2ccc(CN3CCN(C)CC3)cc2)cc1Nc1nc(-c2cccnc2)cs1	BRAF	cell-free assay	0.5 µM	remaining signal	92.3%
CC(C)(C)c1nc2c(s1)c1nc(N)ncc1c1ccc(NS(=O)(=O)c3c(F)cccc3F)c(F)c12	BRAF	enzyme activity, inhibitor, radiometric	1 µM	remaining activity	27%
N[C@@H]1CCN(c2nccc(-c3cnn4ncccc34)n2)C1	BRAF	binding	1 µM	remaining binding	100%

SMILES	target	assay	setting	quantity	value
Cc1ccc(C(=O)Nc2ccc(CN3CCN(C)CC3)c(C(F)(F)F)c2)cc1C#Cc1cnc2cccnn12	BRAF V600E	cell-free assay	23.5 nM	remaining signal	4.5%
COc1ccc2cc(OCC3(C(=O)O)CN(C(=O)c4ccc(F)cc4)C3)ccc2c1	BRAF	cell-free assay, competition with immobilised ligand	1 µM	remaining binding	93%
Cc1ccc(C(CS(=O)(=O)c2ccccc2)=NNC2=NC(=O)C(=NNc3ccccc3)S2)cc1	BRAF V600E	enzyme activity, inhibitor, ATP luminescence	1 µM	inhibition	67%
C[C@H](c1ccc(F)cc1)N(Cc1cccc(C(=O)O)c1)C(=O)c1cnc2ccccc2c1	BRAF V600E	cell-free assay, competition with immobilised ligand	1 µM	remaining binding	100%
COc1ccc(-c2csc(NN=C(CS(=O)(=O)c3ccccc3)c3ccc(F)cc3)n2)cc1	BRAF V600E	enzyme activity, inhibitor, ATP luminescence	10 µM	inhibition	89%
Cc1cc(NC(=O)c2cccc3cc(-c4cccc5[nH]nc(N)c45)ccc23)ccc1F	BRAF	enzyme activity, inhibitor	0.1 µM	activity vs control	99%
CCCCN(CCCC)C(=O)CN1C[C@H](c2cc(OC)c3c(c2)OCO3)[C@@H](C(=O)O)[C@@H]1CC(C)(C)CCC	BRAF V600E	cell-free assay, competition with immobilised ligand	1 µM	remaining binding	89.1%
C[S+]([O-])c1ccc(-c2nc(-c3ccncc3)c(-c3ccc(F)cc3)[nH]2)cc1 (centres unmarked)	BRAF	cell-free assay	0.5 µM	remaining signal	78.8%
Cc1ccc(C(CS(=O)(=O)c2ccccc2)=NNc2nc(C)c(N=Nc3ccccc3)s2)cc1	BRAF V600E	enzyme activity, inhibitor, ATP luminescence	1 µM	inhibition	63%
O=C(Nc1cnc(Oc2ccc(F)cc2)nc1)N1CCc2ncccc2[C@@H]1c1ccc(F)cc1	BRAF V600E	cell-free assay, competition with immobilised ligand	1 µM	remaining binding	83%
O=C(Nc1cnn(-c2csc(C(=O)NC3COC3)c2)c1)Nc1ccccc1Cl	BRAF	enzyme activity, inhibitor	5 µM	remaining activity	93.3%
CC(C)(C)c1nc(-c2cccc(NS(=O)(=O)c3c(F)cccc3F)c2F)c(-c2ccnc(N)n2)s1	BRAF V600E	enzyme activity, inhibitor, ATP luminescence	1 µM	inhibition	81%
O=C1NC(c2ccccn2)Sc2ccccc21 (centres unmarked)	BRAF V600E	cell-free assay, competition with immobilised ligand	1 µM	remaining binding	94%
CC(C)(O)[C@H]1CC[C@H](Nc2ccc3ncc(-c4cccc(C(F)(F)F)c4)n3n2)CC1	BRAF	enzyme activity, inhibitor	1 µM	remaining activity	93.8%
Cc1ccc(C(CS(=O)(=O)c2ccccc2)=NNc2nc(-c3ccc(OCCCCOc4ccc(-c5csc(NN=C(CS(=O)(=O)c6ccccc6)c6ccc(C)cc6)n5)cc4)cc3)cs2)cc1	BRAF V600E	enzyme activity, inhibitor, ATP luminescence	10 nM	inhibition	32%
Cc1ccc(C(=O)NCc2ccsc2)cc1C#Cc1cn(C(C)C)c2ncnc(N)c12	BRAF	enzyme activity, inhibitor	1 µM	activity vs control	47%
